Data set [1] deals with T1, Estrogen receptor (Rattus norvegicus) (UniProt P06211+Q62986). Conditions: at 1 mg/kg; call rule not given here.
The target of data set [2] is T2, Estrogen receptor beta (Homo sapiens, UniProt Q92731).
The nature of data set [3]: (§1) Half life period in female Sprague-Dawley rats. Format: ADME, organism-based. Conditions: female, Sprague-Dawley, rat, in vivo. The method, boiled down:
(§2)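 Female Sprague–Dawley rats were dosed intravenously at 1 mpk (n = 2) and orally at 2 mpk (n = 3) for pharmacokinetic evaluation.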

Data set [4] deals with T3, Estrogen receptor (Homo sapiens, UniProt P03372).
T3 sequence (P03372 whole entry): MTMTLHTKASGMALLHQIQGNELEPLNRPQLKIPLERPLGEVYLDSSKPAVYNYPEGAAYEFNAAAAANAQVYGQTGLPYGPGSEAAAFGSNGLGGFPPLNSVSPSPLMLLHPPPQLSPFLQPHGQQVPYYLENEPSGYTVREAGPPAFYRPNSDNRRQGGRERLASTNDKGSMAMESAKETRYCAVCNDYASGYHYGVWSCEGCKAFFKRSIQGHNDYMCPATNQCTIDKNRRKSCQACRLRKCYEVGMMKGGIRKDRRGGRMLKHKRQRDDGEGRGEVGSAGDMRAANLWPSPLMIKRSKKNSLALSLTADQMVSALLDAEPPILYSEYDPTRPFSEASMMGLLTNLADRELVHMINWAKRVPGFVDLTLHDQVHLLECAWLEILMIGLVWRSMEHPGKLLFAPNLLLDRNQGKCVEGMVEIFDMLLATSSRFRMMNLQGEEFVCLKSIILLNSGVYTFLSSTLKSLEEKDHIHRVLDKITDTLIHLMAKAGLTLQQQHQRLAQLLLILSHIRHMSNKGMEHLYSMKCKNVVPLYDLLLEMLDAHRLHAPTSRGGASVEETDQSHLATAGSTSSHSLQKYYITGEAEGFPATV

A short description of data set [5]: (§3) Bioavailability in rat (Sprague-Dawley) (female). It counts as ADME, organism-based. Conditions: female, Sprague-Dawley, in vivo. The method, boiled down:
as §2

A short description of data set [6]: (§4) Plasma clearance of the compound in female Sprague-Dawley rats. It counts as ADME, organism-based. Conditions: female, Sprague-Dawley, rat, plasma. The method, boiled down:
as §2

Data set [7] concerns the target T1, Estrogen receptor (Rattus norvegicus). Conditions: at 1 mg/kg. The source holds these as a separate data set.
Data set [8] is filed under the species Rattus norvegicus. Described as §1. Format: ADME, organism-based. As to conditions: in vivo. The method, boiled down: as §2
The species named for data set [9] is Rattus norvegicus. Described as §3. It counts as ADME, organism-based. As to conditions: in vivo. The method, boiled down: as §2
The species entered for data set [10] is Rattus norvegicus. Described as §4. Format: ADME, organism-based. As to conditions: in vivo. The method, boiled down:
as §2

Data set [11] concerns the target T3, Estrogen receptor. The data set can be described thus: Agonist effect in transcriptional activation in HEK293 cells expressing human estrogen receptor alpha; NA= not active. It counts as functional, cell-based.
In data set [12] the target is T1, Estrogen receptor (Rattus norvegicus). As to conditions: at 1 mg/kg. This is another data set of the same source.
Data set [13] shares this target. Conditions: at 1 mg/kg. This is another data set of the same source.
Data set [14] deals with T2, Estrogen receptor beta. The data set can be described thus: Agonist effect in transcriptional activation in HEK293 cells expressing human estrogen receptor beta; NA= not active. It counts as functional, cell-based.

The structures appear in SMILES notation.

T2 sequence (Q92731 whole entry): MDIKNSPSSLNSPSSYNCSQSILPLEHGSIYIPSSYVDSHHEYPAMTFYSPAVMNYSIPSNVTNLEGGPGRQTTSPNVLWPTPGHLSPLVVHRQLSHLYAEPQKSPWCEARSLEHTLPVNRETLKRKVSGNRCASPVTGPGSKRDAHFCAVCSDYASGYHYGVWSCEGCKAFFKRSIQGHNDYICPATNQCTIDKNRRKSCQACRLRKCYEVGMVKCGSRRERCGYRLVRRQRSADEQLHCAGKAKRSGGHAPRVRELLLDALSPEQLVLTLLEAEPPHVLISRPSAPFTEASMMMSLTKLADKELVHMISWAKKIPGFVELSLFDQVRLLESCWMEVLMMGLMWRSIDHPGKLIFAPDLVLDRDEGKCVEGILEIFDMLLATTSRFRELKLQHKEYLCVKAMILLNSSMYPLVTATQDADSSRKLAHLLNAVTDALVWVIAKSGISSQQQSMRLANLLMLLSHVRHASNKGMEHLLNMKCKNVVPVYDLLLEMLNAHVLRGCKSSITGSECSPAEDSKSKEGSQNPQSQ

`Oc1ccc([C@H]2Sc3c(ccc(O)c3F)O[C@H]2c2ccc(OCCN3CCCCC3)cc2)cc1` gave an Antagonism in data set [1] of 100%. Also, the IC50 on Estrogen receptor beta [2] is 18 nM; at Estrogen receptor [4], 1 nM. Besides, in data set [3], the half-life is 3.1 h. In addition, in data set [5], the bioavailability came out at 37%. In [6], this compound showed a clearance of 18 mL/min/kg. In data set [7], this compound yielded an Estrogenic effect of 1%.
`Oc1ccc([C@@H]2Sc3cc(O)ccc3O[C@@H]2c2ccc(OCCN3CCCCC3)cc2)cc1` (stereo in doubt; 11L) [listing 1 of 2 here]: in data set [1], the Antagonism was 16%. Further, in data set [7], the Estrogenic effect was 1%.
`Oc1ccc([C@@H]2Sc3cc(O)ccc3O[C@@H]2c2ccc(OCCN3CCCCC3)cc2)cc1` (stereo in doubt; 11L) [listing 2 of 2 here] came in with a T1/2 in the data set filed under Rattus norvegicus [8] of 1.6 h. Also, the F in the data set filed under Rattus norvegicus [9] came to 10%. The CL in the data set filed under Rattus norvegicus [10] came to 31 mL/min/kg.
As for `CC1CCCC(C)N1CCOc1ccc([C@@H]2Oc3ccc(O)cc3S[C@@H]2c2cccc(O)c2)cc1` (stereo partly specified), the half-inhibitory concentration (IC50) at Estrogen receptor beta [2] is 350 nM; on Estrogen receptor [11], “Not Active”; against Estrogen receptor [4], 3.4 nM; at Estrogen receptor beta [14], “Not Active”. The compound also registered an Estrogenic effect in [12] of 30%. The compound further returned an Antagonism in data set [13] of 43%.
On to `Oc1ccc([C@@H]2Sc3cc(O)ccc3O[C@@H]2c2ccc(OCCN3CCCCC3)cc2)cc1` (stereo in doubt; 11), for which, in the data set filed under Rattus norvegicus [8], the T1/2 is 3.8 h. Besides, the F in the data set listed under Rattus norvegicus [9] stood at 31%. This compound also showed a CL in the data set filed under Rattus norvegicus [10] of 5 mL/min/kg.

For the origin of these results see ChEMBL document CHEMBL1146754, “Estrogen receptor ligands. Part 4: The SAR of the syn-dihydrobenzoxathiin SERAMs” (Bioorg Med Chem Lett, 2004).
